Experimental data published in paper PMC6468299 (Nucleic Acids Research, 2019).
Where two headings read alike, the source gives them in different places. Values belong to the molecule of their own block, whether it stands above or below them.

Experiments:
[1] = biological target: T1, DNA polymerase α (Pol-α) (Homo sapiens, UniProt P09884); assay: DNA polymerase inhibition assay, Pol-α; type: biochemical
T1 sequence (P09884 1-1462): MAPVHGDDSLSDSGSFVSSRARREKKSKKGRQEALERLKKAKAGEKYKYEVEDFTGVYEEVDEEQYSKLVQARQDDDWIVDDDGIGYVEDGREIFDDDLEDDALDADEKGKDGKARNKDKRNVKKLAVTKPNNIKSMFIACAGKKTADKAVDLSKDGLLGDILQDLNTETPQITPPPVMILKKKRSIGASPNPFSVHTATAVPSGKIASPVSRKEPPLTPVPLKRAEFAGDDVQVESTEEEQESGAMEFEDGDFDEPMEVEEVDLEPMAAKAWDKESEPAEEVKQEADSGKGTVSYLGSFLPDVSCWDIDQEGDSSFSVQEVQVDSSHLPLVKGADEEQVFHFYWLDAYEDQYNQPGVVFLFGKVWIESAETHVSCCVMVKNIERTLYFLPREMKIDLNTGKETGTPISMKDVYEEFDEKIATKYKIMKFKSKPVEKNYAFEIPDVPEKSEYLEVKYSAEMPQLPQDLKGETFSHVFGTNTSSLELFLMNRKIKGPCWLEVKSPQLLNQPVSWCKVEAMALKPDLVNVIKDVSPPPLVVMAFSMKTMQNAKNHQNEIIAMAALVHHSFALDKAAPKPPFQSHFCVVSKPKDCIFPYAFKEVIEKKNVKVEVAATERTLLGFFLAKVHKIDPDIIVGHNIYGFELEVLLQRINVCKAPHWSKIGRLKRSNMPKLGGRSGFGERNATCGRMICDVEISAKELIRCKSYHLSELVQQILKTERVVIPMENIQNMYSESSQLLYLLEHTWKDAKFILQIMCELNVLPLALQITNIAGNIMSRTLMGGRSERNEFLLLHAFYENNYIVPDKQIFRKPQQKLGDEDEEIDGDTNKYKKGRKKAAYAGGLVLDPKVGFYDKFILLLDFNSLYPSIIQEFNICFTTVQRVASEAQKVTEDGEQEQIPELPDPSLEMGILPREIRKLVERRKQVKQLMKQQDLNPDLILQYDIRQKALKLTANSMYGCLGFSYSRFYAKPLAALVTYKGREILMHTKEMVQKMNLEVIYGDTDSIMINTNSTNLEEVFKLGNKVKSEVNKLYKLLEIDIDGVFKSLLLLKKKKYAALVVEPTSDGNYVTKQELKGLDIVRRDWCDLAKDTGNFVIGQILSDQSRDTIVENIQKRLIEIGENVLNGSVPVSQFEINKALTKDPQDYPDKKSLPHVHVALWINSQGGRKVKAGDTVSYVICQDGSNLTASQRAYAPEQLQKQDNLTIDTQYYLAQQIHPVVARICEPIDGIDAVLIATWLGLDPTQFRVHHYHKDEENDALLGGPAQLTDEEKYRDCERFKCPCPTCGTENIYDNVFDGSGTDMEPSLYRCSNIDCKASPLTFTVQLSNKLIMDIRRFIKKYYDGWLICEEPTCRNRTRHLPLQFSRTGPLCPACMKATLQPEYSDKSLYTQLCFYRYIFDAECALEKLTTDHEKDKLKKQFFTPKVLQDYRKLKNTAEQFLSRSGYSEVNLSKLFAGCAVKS

[2] = biological target: DNA polymerase β (Pol-β) (Homo sapiens, UniProt P06746); assay: DNA polymerase inhibition assay, Pol-β; type: biochemical; conditions: 1 h, 3H-dTTP incorporation
Method in brief: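 Reactions contained 25 μM each dATP/dCTP/dGTP, 25 nM TTP plus 1 μCi ³H-TTP, 160 nM template/primer, and serially diluted test nucleotide (0–200 μM). Incubation was 1 h at 37°C. DNA was TCA-precipitated, washed and counted; inhibition was taken from reduced incorporation. ddNTPs served as positive control.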

[3] = biological target: T2, DNA polymerase γ (Pol-γ) (Homo sapiens, UniProt P54098); assay: DNA polymerase inhibition assay, Pol-γ; type: biochemical; conditions: 1 h, 3H-dTTP incorporation
T2 sequence (P54098 1-1239): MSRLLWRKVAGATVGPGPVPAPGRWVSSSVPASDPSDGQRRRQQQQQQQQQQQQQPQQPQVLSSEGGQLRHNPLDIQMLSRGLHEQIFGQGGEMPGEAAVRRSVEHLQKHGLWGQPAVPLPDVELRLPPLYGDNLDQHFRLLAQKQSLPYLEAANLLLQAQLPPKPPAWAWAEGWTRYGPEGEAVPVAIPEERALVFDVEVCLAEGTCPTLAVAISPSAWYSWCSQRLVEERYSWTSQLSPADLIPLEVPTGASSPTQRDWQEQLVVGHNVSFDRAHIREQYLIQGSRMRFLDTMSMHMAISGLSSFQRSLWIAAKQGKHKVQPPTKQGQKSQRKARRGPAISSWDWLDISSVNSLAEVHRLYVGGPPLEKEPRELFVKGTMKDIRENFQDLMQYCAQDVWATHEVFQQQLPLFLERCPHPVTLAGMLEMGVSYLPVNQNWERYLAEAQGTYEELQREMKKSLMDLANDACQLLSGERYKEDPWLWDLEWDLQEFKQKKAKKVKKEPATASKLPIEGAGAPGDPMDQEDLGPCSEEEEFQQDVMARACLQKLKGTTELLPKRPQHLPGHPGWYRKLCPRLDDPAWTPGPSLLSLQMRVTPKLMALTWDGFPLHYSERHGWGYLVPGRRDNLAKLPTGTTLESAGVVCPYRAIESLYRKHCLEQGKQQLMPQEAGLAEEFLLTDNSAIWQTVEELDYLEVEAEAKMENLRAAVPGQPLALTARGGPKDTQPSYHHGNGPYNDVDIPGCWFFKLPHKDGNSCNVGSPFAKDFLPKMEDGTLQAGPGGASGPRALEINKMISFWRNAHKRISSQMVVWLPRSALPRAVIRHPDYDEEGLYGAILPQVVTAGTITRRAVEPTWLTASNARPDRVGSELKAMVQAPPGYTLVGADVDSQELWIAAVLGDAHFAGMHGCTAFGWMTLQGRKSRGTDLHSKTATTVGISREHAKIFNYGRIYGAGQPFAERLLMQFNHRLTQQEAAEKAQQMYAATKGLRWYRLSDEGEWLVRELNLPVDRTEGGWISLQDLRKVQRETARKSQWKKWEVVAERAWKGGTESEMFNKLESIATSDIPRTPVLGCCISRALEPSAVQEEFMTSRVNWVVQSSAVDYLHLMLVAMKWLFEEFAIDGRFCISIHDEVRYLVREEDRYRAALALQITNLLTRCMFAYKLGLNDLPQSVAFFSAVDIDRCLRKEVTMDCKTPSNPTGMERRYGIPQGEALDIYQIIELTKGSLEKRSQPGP
Method in brief: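 Reactions contained 25 μM each dATP/dCTP/dGTP, 25 nM TTP plus 1 μCi ³H-TTP, 160 nM template/primer, and serially diluted test nucleotide (0–200 μM). Incubation was 1 h at 37°C, stopped with TCA (10% final). DNA was precipitated 40 min at 4°C, washed and scintillation-counted; inhibition was taken from reduced radioactivity.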

[4] = Cytotoxicity, sulforhodamine B assay, HepG2; type: cell-based, human; conditions: human, HepG2 cells (liver), day 11, four doses
Method in brief: (§1)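 Cells were grown 1 week in glucose- or galactose-containing medium, then seeded in 96-well plates. iCell cardiomyocytes were seeded on gelatin-coated plates and grown 5 days. Test compounds in 1:1 ethanol:water were added at each media change on days 0, 3, 7 and 10 (four doses), at up to 250 μM. Final ethanol was 2.5% at 250 μM and 1% otherwise. Total protein was read by sulforhodamine B on day 11. CC50 was fitted from triplicates.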

[5] = Cytotoxicity, sulforhodamine B assay, SkMC; type: cell-based, human; conditions: human, SkMC cells (muscle), CC50, SkMC, day 11
Method in brief: as §1

[6] = Cytotoxicity, sulforhodamine B assay, Caki-1; type: cell-based, human; conditions: human, Caki-1 cells (kidney), day 11
Method in brief: as §1

[7] = Cytotoxicity, sulforhodamine B assay, Molt-4; type: cell-based, human; conditions: human, Molt-4 cells (blood), day 11
Method in brief: as §1

[8] = Cytotoxicity, sulforhodamine B assay, COLO 205; type: cell-based, human; conditions: human, COLO 205 cells (intestine), day 11
Method in brief: as §1

[9] = Cytotoxicity, sulforhodamine B assay, SNB-78; type: cell-based, human; conditions: human, SNB-78 cells (CNS), day 11
Method in brief: as §1

[10] = system: SNB-78 (CNS); assay: Cytotoxicity, sulforhodamine B assay, SNB-78; type: cell-based, human; conditions: SNB-78
Method in brief: as §1

[11] = Cytotoxicity, sulforhodamine B assay, iCell cardiomyocytes; type: cell-based; conditions: human, iCell cardiomyocytes (heart)
Method in brief: as §1

[12] = Pol-α, 1 h, 3H-dTTP incorporation

IC50 [1, 12]: > 200 µM | IC90 [1, 12]: > 200 µM | IC50 [2]: > 200 µM | IC90 [2]: > 200 µM | IC50 [3]: > 200 µM | IC90 [3]: > 200 µM
Molecule: O=P(O)(O)OP(=O)(O)OP(=O)(O)OC[C@H]1O[C@@H](n2cnc3c(O)ncnc32)[C@H](F)[C@@H]1O [2′-F-ITP]

Molecule: C[C@@]1(CO)[C@H](O)CC[C@@]2(C)[C@H]1CC[C@H]1C[C@@H]3C[C@@]12CC[C@]3(O)CO [Aphidicolin, reference compound]
IC90 [1]: 16.5 µM

Molecule: CC(C)OC(=O)[C@H](C)N[P@](=O)(OC[C@H]1O[C@@H](n2ccc(=O)[nH]c2=O)[C@](C)(F)[C@@H]1O)Oc1ccccc1 [SOF, Sofosbuvir]
CC50 at 11 days ([4]; CC50, HepG2, Galactose media): 97 µM | CC50 at 11 days ([4]; CC50, HepG2, Glucose media): 114 µM | CC50 at 11 days ([5]; Galactose media): > 250 µM | CC50 at 11 days ([5]; Glucose media): > 250 µM | CC50 at 11 days ([6]; CC50, Caki-1, Galactose media): > 250 µM | CC50 at 11 days ([6]; CC50, Caki-1, Glucose media): > 250 µM | CC50 at 11 days ([7]; CC50, Molt-4, Galactose media): > 250 µM | CC50 at 11 days ([7]; CC50, Molt-4, Glucose media): > 250 µM | CC50 at 11 days ([8]; CC50, COLO 205, Galactose media): 123 µM | CC50 at 11 days ([8]; CC50, COLO 205, Glucose media): 155 µM | CC50 at 11 days ([9]; CC50, SNB-78, Galactose media): 120 µM | CC50 at 11 days ([9]; CC50, SNB-78, Glucose media): > 250 µM | decrease of CC50 in galactose compared to glucose media [10]: 2–10 fold | CC50 at 11 days [11]: > 250 µM

IC50 [2]: 0.06 µM | IC90 [2]: 0.65 µM | IC50 [3]: 0.35 µM | IC90 [3]: 8.65 µM
Molecule: dideoxy nucleoside 5′ triphosphates [ddNTP, reference compound]
